Source: PMC3361572 (Chemistry & biology, 2012)

Columns and labels:
hFAAH = molecular target: T1, hFAAH (Homo sapiens, UniProt O00519); experiment: competitive ABPP, proteomes of transiently transfected HEK293T cells; type: biochemical
T1 sequence (O00519 1-579): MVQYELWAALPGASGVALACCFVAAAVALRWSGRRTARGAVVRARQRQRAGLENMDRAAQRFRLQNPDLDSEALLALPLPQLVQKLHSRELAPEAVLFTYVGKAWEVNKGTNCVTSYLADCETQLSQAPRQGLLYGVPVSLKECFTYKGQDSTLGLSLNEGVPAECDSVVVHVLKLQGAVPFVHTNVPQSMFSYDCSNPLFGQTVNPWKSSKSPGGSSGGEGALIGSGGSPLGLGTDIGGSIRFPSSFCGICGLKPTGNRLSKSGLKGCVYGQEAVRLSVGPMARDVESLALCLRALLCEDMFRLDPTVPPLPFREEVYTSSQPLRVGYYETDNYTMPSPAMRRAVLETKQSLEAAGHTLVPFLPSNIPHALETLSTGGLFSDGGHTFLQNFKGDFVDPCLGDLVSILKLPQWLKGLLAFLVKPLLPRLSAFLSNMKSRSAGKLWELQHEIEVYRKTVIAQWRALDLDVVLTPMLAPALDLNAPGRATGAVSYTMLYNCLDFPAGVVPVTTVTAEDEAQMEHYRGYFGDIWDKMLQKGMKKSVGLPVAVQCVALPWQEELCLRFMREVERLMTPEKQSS

MAGL [1] = molecular target: T2, MAGL (Rattus norvegicus, UniProt Q8R431); experiment: competitive ABPP of brain from KML29-treated rats; type: in vivo; details: Wistar rats, 40 mg kg^−1 i.p., 4 h
T2 sequence (Q8R431 1-303): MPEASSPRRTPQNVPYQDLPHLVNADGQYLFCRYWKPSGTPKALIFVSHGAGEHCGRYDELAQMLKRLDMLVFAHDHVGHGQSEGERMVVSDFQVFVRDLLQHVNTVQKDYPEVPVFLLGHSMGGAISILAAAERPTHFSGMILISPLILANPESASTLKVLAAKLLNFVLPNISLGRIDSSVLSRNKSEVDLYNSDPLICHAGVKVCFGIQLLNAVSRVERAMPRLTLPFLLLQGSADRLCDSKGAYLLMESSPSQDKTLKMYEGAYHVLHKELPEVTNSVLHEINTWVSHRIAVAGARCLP
Summary of the method: (§1)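 Wistar rats were injected i.p. with the test compound (1–40 mg kg−1) or vehicle. Vehicle was saline:emulphor:ethanol 18:1:1, with prolonged sonication and mild heating to dissolve. Rats were killed at 4 h. Brain, liver, lung and spleen proteomes were labelled with FP-Rh, separated by SDS-PAGE and scanned for in-gel fluorescence. Inhibition was scored as reduced probe labelling. n = 3 rats/group.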

ABHD6 = molecular target: T3, ABHD6 (Rattus norvegicus, UniProt Q5XI64); experiment: competitive ABPP of brain from KML29-treated rats; type: in vivo; details: Wistar rats, 1–40 mg kg^−1 i.p., 4 h
T3 sequence (Q5XI64 1-337): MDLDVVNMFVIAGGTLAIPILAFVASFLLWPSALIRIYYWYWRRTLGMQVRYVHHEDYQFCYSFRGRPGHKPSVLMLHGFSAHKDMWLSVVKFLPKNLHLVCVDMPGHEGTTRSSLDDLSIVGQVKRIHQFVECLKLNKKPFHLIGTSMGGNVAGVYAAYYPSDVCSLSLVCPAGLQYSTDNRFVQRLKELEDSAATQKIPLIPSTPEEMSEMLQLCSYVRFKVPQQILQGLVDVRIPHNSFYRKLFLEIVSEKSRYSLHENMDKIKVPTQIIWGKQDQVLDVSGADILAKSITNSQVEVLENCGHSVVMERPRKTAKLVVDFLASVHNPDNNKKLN
Summary of the method: as §1

MAGL [2] = molecular target: T2, MAGL; experiment: competitive ABPP of peripheral tissues from KML29-treated rats; type: in vivo; details: 4 h
Summary of the method: as §1

O=C(OC(C(F)(F)F)C(F)(F)F)N1CCC(C(O)(c2ccc3c(c2)OCO3)c2ccc3c(c2)OCO3)CC1 [KML29]
cross-reactivity with hFAAH (competitive ABPP) (hFAAH; lysates of HEK293T cells transfected with hFAAH): no-detectable cross-reactivity with hFAAH
IC50 (hFAAH; read-out: IC50 (95% CI), human FAAH, competitive ABPP, transfected HEK293T cell proteome): > 50 µM
inhibition of brain MAGL (MAGL [1]): > 90%
cross-reactivity with brain ABHD6 (ABHD6): without any detectable cross-reactivity
MAGL inhibition in lung and spleen (MAGL [2]; 5 mg kg^−1 i.p.): complete MAGL inhibition
MAGL inhibition in liver (MAGL [2]; 20 mg kg^−1 i.p.): complete MAGL inhibition
